High-throughput results (PubChem)
PAX8 inh HTS – lowers PAX8-driven luciferase in RMG-I cells. RMG-I TPO-luciferase reporter, SteadyGlo, 24 h. inhibition, % at 12.6 µM. 360,000 compounds, 1.2% hits. AID 652154;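 active = mean replicate inhibition at least 60% with every replicate also reaching 60%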;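 note: luciferase light reporting Pax8 driven TPO promoter activity; plate controls were median of neutral control wells for no effect and mitoxantrone controls for full effect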
RAD52 inh – blocks human RAD52 DNA annealing; inhibition, % at 18.7 µM; 360,000 compounds, 0.46% hits; P43351; recombinant RAD52 DNA annealing, FRET fluorescence;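 active = every replicate showing at least 50% inhibition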
FN deposition inh – fibronectin deposition inhibition | AH1F fibroblasts, Alexa488-fibronectin deposition fluorescence, overnight | inhibition, % at 12.6 µM | 350,000 compounds, 0.086% hits;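 active = mean inhibition across replicates of 30% or more, regardless of how many single replicates reach that level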;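 note: positive control wells lacked labelled fibronectin entirely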
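Material: AH1F fibroblasts assembling fluorescent fibronectin matrix; amount: 10000 AH1F cells/well; medium: DMEM, 2% serum; reagent: Alexa488-fibronectin, 24 nM final in well; dosing: single compound dose, delivered by pin transfer; incubation: 1 h adhesion, overnight exposure; detection: fluorescence after three HBSS washes, excitation 485 nm, emission 525 nm; measure: fibronectin deposition inhibition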
RAD54 inh – blocks human RAD54 Holliday junction branch migration | FAM/BHQ fluorescence | inhibition, % at 10.4 µM | 360,000 compounds, 0.14% hits | AID 602329;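 active = mean normalized replicate activity at least 40 and at least half of replicates scoring 40 or more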;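 note: 0% = median of neutral control wells and 100% = median of positive control wells; inhibitors cause a drop in the FAM fluorescence signal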
* hit, by the source's call; x = not tested or not shown; ! = a repeat was not active. Rows were chosen to be rich in hits. Some 1.3% of all compounds tested hit in one or more screens of this group.

SMILES	PAX8 inh HTS	RAD52 inh	FN deposition inh	RAD54 inh
CCOc1cccc2sc(NC(=O)CCS(=O)(=O)c3ccccc3)nc12	87*	-29	x	-6
C=C1CCC[C@]2(C)C[C@H]3OC(=O)C(CN(C)CC(OC)OC)[C@H]3CC12 (some centres undefined)	63*	-2	1	-7
Cc1ccc(S(=O)(=O)N(C)C[C@H]2OCCCC[C@@H](C)Oc3ccc(NS(=O)(=O)c4ccc(Cl)cc4)cc3C(=O)N([C@H](C)CO)C[C@@H]2C)cc1	11	6	9	-9
C[C@@H]1CCCCO[C@@H](CN(C)S(=O)(=O)c2ccccc2)[C@@H](C)CN([C@H](C)CO)C(=O)c2cc(NC(=O)Nc3ccc(C(F)(F)F)cc3)ccc2O1	-4	13	-12	5
CC1=C(SCc2ccccc2)C(=O)c2ccccc2C1=O	64*	-20	x	-5
CCCNC(=O)C1(C)CCN(C(=O)c2ccccc2F)C1 (centres undefined)	1	-4	x	-15
CCCCC[C@H](O)/C=C/[C@H]1CCC(=O)[C@@H]1CCCCCCC(=O)N1CCCCC1CO (some centres undefined)	70*	4	9	-9
CCn1c2ccccc2c2cnc(N=CN(C)C)c(C#N)c21	x	x	x	12
O=C(O)C[C@H]1CC[C@@H](NC(=O)Nc2cc(F)ccc2F)[C@H](CO)O1	-21	-2	x	8
O=C(NCc1ccco1)C1CCCN(S(=O)(=O)c2ccc(Br)cc2)C1 (centres undefined)	131*	-10	2	x
Fc1cccc(Cl)c1CNC(c1ccccc1)c1ccccc1	x	-10	x	-4
Cc1cc(NS(=O)(=O)c2ccc(NC(=O)CSc3nnc(-c4ccco4)n3C)cc2)nc(C)n1	-8	-16	-6	x
Cn1c(=O)c(C(=O)NNC(=O)c2ccccc2F)c(O)c2ccccc21	21	-2	-4	2
Cn1nnnc1SCc1c(F)cccc1F	x	x	4	x
O=C(C=Cc1ccccc1)c1c[nH]c2ccccc2c1=O	86*	-21	10	-4
CC(=O)N(c1ccc(Cl)cc1)c1cn(C(C)=O)c2ccccc12	13	-2	x	-1
COc1cc(C=c2c3ccccc3n3c2cc(-c2ccccc2)[n+]3C)cc(OC)c1OC	93*	-5	-4	x
Cc1ccc(S(=O)(=O)Nc2ccc3c(c2)C(=O)N([C@@H](C)CO)C[C@H](C)[C@@H](CN(C)Cc2ccc(Cl)c(Cl)c2)OCCCC[C@@H](C)O3)cc1	103*	33	-5	-3
Cc1ccc(S(=O)(=O)Nc2ccccc2C(=O)Nc2nc(-c3ccc(F)cc3)cs2)cc1	77*	-10	0	-2
Cc1nn(-c2ccccc2)c(N2CCCC2)c1/C=N/NC(=S)Nc1ccc(F)cc1	-21	-3	3	-2
CCN1/C(=C/C(C)=C/c2sc3ccccc3[n+]2CC)Sc2ccccc21	102*	-295	-3	72*
C[C@@H]1CN([C@H](C)CO)C(=O)c2c(c3ccccc3n2C)-c2ccccc2CO[C@H]1CN(C)S(=O)(=O)c1ccc(C(F)(F)F)cc1	83*	10	-13	x
Cc1cc(NS(=O)(=O)c2ccc(NC(=O)c3ccc([N+](=O)[O-])c(Cl)c3)cc2)no1	14	-21	-2	-4
Cc1ccc(S(=O)(=O)Nc2ccc3c(c2)C(=O)N([C@H](C)CO)C[C@H](C)[C@@H](CN(C)C(=O)Nc2ccc(C(F)(F)F)cc2)OCCCC[C@H](C)O3)cc1	41	-23	-6	-4
C[C@H](CO)N1C[C@H](C)[C@H](CN(C)S(=O)(=O)c2ccc(Cl)cc2)Oc2ccc(NC(=O)Nc3ccc(F)cc3)cc2CC1=O	74*	1	x	3
SMILES	PAX8 inh HTS	RAD52 inh	FN deposition inh	RAD54 inh
COc1ccccc1CNc1nc(C)c(C(=O)N(C)C)s1	5	2	-9	11
Oc1c(C(c2ccc(Cl)cc2)N2CCCC2)cc(Cl)c2cccnc12 (centres undefined)	70*	-20	-1	x
CN(Cc1nc(-c2cccs2)no1)CC1COCCO1 (centres undefined)	-35	x	3	x
O=C(Nc1ccccc1)C1=C[C@H](c2ccc(C(F)(F)F)cc2)C[C@H](OCCCCO)O1	87*!	-6	-6	-7
Cc1c(C)c2ccc(OCC(=O)Nc3ccc(CN4CCOCC4)cc3)cc2oc1=O	-9	-23	-7	-2
Cc1ccc(-n2nc3c(c2NC(=O)C2CC2)CS(=O)(=O)C3)cc1C	-2	-13	10	6
CCOC(=O)c1c(N)n(C2CC(C)(C)NC(C)(C)C2)c2nc3ccccc3nc12	x	x	x	83*
CCc1ccc2[nH]c3nc(N/N=C/c4ccc(O)cc4O)nnc3c2c1	105*	0	4	7
COc1ccccc1-c1nnc(NC(=O)CCS(=O)(=O)c2ccccc2)o1	16	-3	0	-5
CC(C(=O)NCc1ccc2c(c1)OCO2)c1ccc([N+](=O)[O-])cc1 (centres undefined)	0	-5	-14	x
CCOc1ccccc1NC(=O)N1CCC(NC(=O)C2CCCCC2)CC1	-7	-10	0	-10
N#CC(C#N)=C1C=CC=CN1/C(=C\c1ccco1)C(=O)c1ccc(Cl)cc1	x	5	36*	x
CCOc1ccccc1NC(=O)/C(C#N)=C/c1c(C)nn(-c2ccc(F)cc2)c1Cl	6	-5	-5	x
COCC(=O)N(C)C[C@H]1Oc2cc(C#CCC3CCCC3)ccc2S(=O)(=O)N([C@@H](C)CO)C[C@@H]1C	73*	11	x	-1
C[C@@H]1CN([C@@H](C)CO)C(=O)c2cccc(NC(=O)Nc3ccc(C(F)(F)F)cc3)c2O[C@@H]1CN(C)S(C)(=O)=O	6	-1	-9	-11
C=CC[C@@]1(C(=O)OC)N=C(c2ccc(OCCCO)cc2)O[C@@H]1c1ccccc1CN=[N+]=[N-]	0	-31	x	-10
Cn1cc(C2=C(c3ccc(Cl)cc3Cl)C(=O)NC2=O)c2ccccc21	92*	-229	-23	-9
CC(=O)Nc1nc(C)nc(-c2ccccc2OC(C)=O)n1	x	-16	x	9
Cc1ccc(S(=O)(=O)Nc2ccc3c(c2)C(=O)N([C@H](C)CO)C[C@H](C)[C@@H](CN(C)Cc2ccc(Cl)c(Cl)c2)OCCCC[C@@H](C)O3)cc1	20	27	-7	-6
O=C(N/N=C/c1sc(N2CCOCC2)nc1-c1ccccc1)c1cccc(S(=O)(=O)N2CCCC2)c1	74*	-219	9	x
c1ccc(OCc2nc(-c3cccs3)no2)cc1	x	x	x	13
Cc1ccc(C(=O)C[n+]2ccc(Cc3ccccc3)cc2)cc1	18	-5	-1	x
CCOc1cccc2sc(N(CCN(C)C)C(=O)CCS(=O)(=O)c3ccccc3)nc12	14	-2	x	5
COC1=CC(=O)c2nc(Cl)ccc2C1=O	107*	14	10	x
COc1ccccc1C(=O)Nc1ccc2c(c1)C(=O)N(C)[C@@H]1CC[C@@H](CC(=O)NCc3ccc(Cl)c(Cl)c3)O[C@H]1CO2	93*	-3	-9	8
COc1ccc([Si](C)(C)[C@@H]2[C@@H](CCO)O[C@]3(C(=O)N(Cc4ccc(NC(C)=O)cc4)c4ccccc43)[C@H]2C)cc1	107*	-1	x	4
CCN1CCN(c2ccc(S(=O)(=O)N3CCOCC3)cc2NC(=O)/C=C/c2ccc([N+](=O)[O-])cc2)CC1	72*	-6	3	-7
C[C@@H]1CN([C@H](C)CO)C(=O)c2c(c3ccccc3n2C)-c2ccccc2CO[C@H]1CN(C)C(=O)CCN(C)C	-21	57*	-9	4
O=C(Cc1ccccc1)N1CC[C@H]2[C@H](CO)Nc3ccc(C4=CCCCC4)cc3[C@H]21	82*	x	-18	x
N/C(=N\OC(=O)c1ccc(Cl)cc1Cl)c1ccccn1	77*	x	1	3
